Where two headings read alike, the source gives them in different places. Blank lines part the entries; values can stand above or below the compound they belong to.
Tests used:
[1] = target: T1, PfPFT (P. falciparum protein farnesyltransferase) (Plasmodium falciparum, UniProt Q5EI73+Q5EI74); experiment: PfPFT [3H] scintillation proximity assay; type: biochemical; conditions: for inhibition at 0.05 µM: read-out: Inhibition of PfFTase (%) 50 nM; for Inhibition of PfFTase (%) 50 nM: 50 nM inhibitor concentration
[2] = system: P. falciparum 3D7 (chloroquine-sensitive); conditions: strain 3D7, infected erythrocytes; previously published data ref 26, 27; cited from earlier work
[3] = system: P. falciparum K1 (chloroquine-resistant, pyrimethamine-resistant); conditions: strain K1, infected erythrocytes; previously published data ref 26, 27; cited from earlier work
[4] = system: PfPFT (P. falciparum protein farnesyltransferase); experiment: PfPFT [3H] scintillation proximity assay; type: biochemical; conditions: rat PFT IC50 / PfPFT IC50
[5] = system: P. falciparum K1 (chloroquine-resistant, pyrimethamine-resistant); type: cell-based; conditions: Plasmodium falciparum, K1, Erythrocyte, 48 h, read-out: ED50 (nM) K1
Summary of the method: (§1)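 Parasites cultured in type A+ human erythrocytes (2% hematocrit) in RPMI-1640 with 20% heat-inactivated type A+ human plasma, under 5% CO2/5% O2/90% N2. Test compound in DMSO added to culture at 0.5% parasitemia and 0.5% hematocrit. Incubated 37 °C for 48 h, then [8-3H]hypoxanthine (0.3 µCi) added for a further 24 h. Cells harvested to filter mats and counted by β-scintillation. Uninfected-erythrocyte background subtracted; DMSO-only wells taken as 100% growth. ED50 from linear regression of incorporation vs concentration.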

rat PFT = rat PFT (Rattus norvegicus, UniProt Q02293+Q04631); experiment: rat PFT [3H] scintillation proximity assay; type: biochemical
[6] = target: T1, PfPFT (P. falciparum protein farnesyltransferase); conditions: 50 nM inhibitor concentration; previously published data ref 26, 27; cited from earlier work
[7] = system: P. falciparum 3D7 (chloroquine-sensitive); type: cell-based; conditions: Plasmodium falciparum, 3D7, Erythrocyte, 48 h, read-out: ED50 (nM) 3D7
Summary of the method: as §1

[8] = incubation with liver microsomes; cited from earlier work

Compound: Cn1cnc(S(=O)(=O)N(CC(=O)N(Cc2cncn2C)c2ccc(C#N)cc2)Cc2ccccc2)c1 [4a, 2-[Benzyl(1-methyl-1H-imidazole-4-sulfonyl)amino]-N-(4-cyanophenyl)-N-(3-methyl-3H-imidazol-4-ylmethyl)acetamide]
- inhibition at 0.05 µM [1]: 0%

Compound: Cn1cnc(S(=O)(=O)N(CCN(Cc2cncn2C)c2ccc(C#N)cc2)Cc2ccccc2)c1 [1a]
- ED50 (nM) 3D7 [2]: 349 nM
- ED50 (nM) K1 [3]: 375 nM

Compound: Cn1cnc(S(=O)(=O)N(CCC(=O)N(Cc2cncn2C)c2ccc(C#N)cc2)Cc2ccccc2)c1 [5a, 3-[Benzyl-(1-methyl-1H-imidazole-4-sulfonyl)amino]-N-(4-cyanophenyl)-N-(3-methyl-3H-imidazol-4-ylmethyl)propanamide]
- inhibition at 0.05 µM [1]: 0%

Compound: Cn1cnc(S(=O)(=O)N(CC2CCN(C(=O)OC(C)(C)C)CC2)[C@H]2CCC[C@@H]2N(Cc2cncn2C)c2ccc(C#N)cc2)c1 (racemic) [7d, (±)-[N-(N-tert-Butoxycarbonylpiperidin-4-ylmethyl)-N-{trans-2-[(4-cyanophenyl)(3-methyl-3H-imidazol-4-ylmethyl)amino]cyclopentyl}]-1-methyl-1H-imidazole-4-sulfonamide]
- Selectivity (ratio of rat to P. falciparum PFT IC50 values) [4]: >100 fold
- IC50 [5]: 600 nM
- IC50 (rat PFT): > 1000 nM

Compound: Cn1cnc(S(=O)(=O)N(CCN(Cc2cncn2C)c2ccc(C#N)cc2)CC2CCN(c3ncccn3)CC2)c1 [1e]
- ED50 (nM) 3D7 [2]: 130 nM
- ED50 (nM) K1 [3]: 85 nM

Compound: Cn1cnc(S(=O)(=O)N(CCN(Cc2cncn2C)c2ccc(C#N)cc2)Cc2ccsc2)c1 [1c]
- ED50 (nM) 3D7 [2]: 150 nM
- Inhibition of PfFTase (%) 50 nM [6]: 100%
- ED50 (nM) K1 [3]: 240 nM

Compound: Cn1cnc(S(=O)(=O)N(CCC(=O)N(Cc2cncn2C)c2ccc(C#N)cc2)CC2CCN(C(=O)OC(C)(C)C)CC2)c1 [5d, 3-[(N-tert-Butoxycarbonylpiperidin-4-ylmethyl)(1-methyl-1H-imidazole-4-sulfonyl)amino]-N-(4-cyanophenyl)-N-(3-methyl-3H-imidazol-4-ylmethyl)propanamide]
- inhibition at 0.05 µM [1]: 0%

Compound: Cn1cnc(S(=O)(=O)N(CC(=O)N(Cc2cncn2C)c2ccc(C#N)cc2)CC2CCN(C(=O)OC(C)(C)C)CC2)c1 [4d, 2-[(N-tert-Butoxycarbonylpiperidin-4-ylmethyl)(1-methyl-1H-imidazole-4-sulfonyl)amino]-N-(4-cyanophenyl)-N-(3-methyl-3H-imidazol-4-ylmethyl)acetamide]
- inhibition at 0.05 µM [1]: 0%

Compound: Cn1cnc(S(=O)(=O)N(CC2CCN(C(=O)OC(C)(C)C)CC2)[C@H]2CC[C@@H](N(Cc3cncn3C)c3ccc(C#N)cc3)CC2)c1 [10d, (±)-[N-(N-tert-Butoxycarbonylpiperidin-4-ylmethyl)-N-{cis-4-[(4-cyanophenyl)(3-methyl-3H-imidazol-4-ylmethyl)amino]cyclohexyl}]-1-methyl-1H-imidazole-4-sulfonamide]
- Inhibition of PfFTase (%) 50 nM [1]: no inhibitory activity
- inhibition at 0.05 µM [1]: 0%
- IC50 [5]: 650 nM

- IC50 [5]: 2600 nM
- IC50 [7]: 2400 nM
Compound: Cc1ccccc1CN([C@H]1CC[C@@H](N(Cc2cncn2C)c2ccc(C#N)cc2)C1)S(=O)(=O)c1cn(C)cn1 (racemic) [8b, (±)-[N-(2-Methylbenzyl)-N-{cis-3-[(4-cyanophenyl)(3-methyl-3H-imidazol-4-ylmethyl)amino]cyclopentyl}]-1-methyl-1H-imidazole-4-sulfonamide]

Compound: Cn1cnc(S(=O)(=O)N(CC2CCN(C(=O)OC(C)(C)C)CC2)[C@@H]2CCC[C@@H]2N(Cc2cncn2C)c2ccc(C#N)cc2)c1 (racemic) [6d, (±)-[N-(N-tert-Butoxycarbonylpiperidin-4-ylmethyl)-N-{cis-2-[(4-cyanophenyl)(3-methyl-3H-imidazol-4-ylmethyl)amino]cyclopentyl}]-1-methyl-1H-imidazole-4-sulfonamide]
- Selectivity (ratio of rat to P. falciparum PFT IC50 values) [4]: >2.9 fold
- IC50 [7]: 3000 nM
- IC50 (rat PFT): > 1000 nM

Compound: Cn1cnc(S(=O)(=O)N(CC2CCN(C(=O)OC(C)(C)C)CC2)[C@@H]2CC[C@@H](N(Cc3cncn3C)c3ccc(C#N)cc3)C2)c1 (racemic) [9d, (±)-[N-(N-tert-Butoxycarbonylpiperidin-4-ylmethyl)-N-{trans-3-[(4-cyanophenyl)(3-methyl-3H-imidazol-4-ylmethyl)amino]cyclopentyl}]-1-methyl-1H-imidazole-4-sulfonamide]
- IC50 [5]: 80 nM
- IC50 [7]: 310 nM

Compound: Cn1cnc(S(=O)(=O)N(CC2CCN(C(=O)OC(C)(C)C)CC2)CC(C)(C)N(Cc2cncn2C)c2ccc(C#N)cc2)c1 [3d, [N-(N-tert-Butoxycarbonylpiperidin-4-ylmethyl)-N-{(4-cyanophenyl)(3-methyl-3H-imidazol-4-ylmethyl)amino}-2,2-dimethylethyl]-1-methyl-1H-imidazole-4-sulfonamide]
- IC50 [5]: 250 nM
- IC50 [7]: 400 nM

Compound: Cn1cnc(S(=O)(=O)N(CC2CCN(C(=O)OC(C)(C)C)CC2)[C@H]2CC[C@H](N(Cc3cncn3C)c3ccc(C#N)cc3)CC2)c1 [11d, (±)-[N-(N-tert-Butoxycarbonylpiperidin-4-ylmethyl)-N-{trans-4-[(4-cyanophenyl)(3-methyl-3H-imidazol-4-ylmethyl)amino]cyclohexyl}]-1-methyl-1H-imidazole-4-sulfonamide]
- Inhibition of PfFTase (%) 50 nM [1]: no inhibitory activity
- inhibition at 0.05 µM [1]: 0%
- IC50 [5]: 1200 nM

- IC50 [5]: 1200 nM
- IC50 [7]: 1500 nM
Compound: Cn1cnc(S(=O)(=O)N(Cc2ccsc2)[C@@H]2CC[C@@H](N(Cc3cncn3C)c3ccc(C#N)cc3)C2)c1 (racemic) [9c, (±)-[N-(Thiophen-3-ylmethyl)-N-{trans-3-[(4-cyanophenyl)(3-methyl-3H-imidazol-4-ylmethyl)amino]cyclopentyl}]-1-methyl-1H-imidazole-4-sulfonamide]

- IC50 [5]: 2700 nM
- IC50 [7]: 2700 nM
Compound: Cn1cnc(S(=O)(=O)N(Cc2ccsc2)[C@H]2CCC[C@@H]2N(Cc2cncn2C)c2ccc(C#N)cc2)c1 (racemic) [7c, (±)-[N-(Thiophen-3-ylmethyl)-N-{trans-2-[(4-cyanophenyl)(3-methyl-3H-imidazol-4-ylmethyl)amino]cyclopentyl}]-1-methyl-1H-imidazole-4-sulfonamide]

- IC50 [5]: 800 nM
- IC50 [7]: 700 nM
Compound: Cn1cnc(S(=O)(=O)N(Cc2ccccc2)[C@H]2CC[C@@H](N(Cc3cncn3C)c3ccc(C#N)cc3)C2)c1 (racemic) [8a, (±)-[N-Benzyl-N-{cis-3-[(4-cyanophenyl)(3-methyl-3H-imidazol-4-ylmethyl)amino]cyclopentyl}]-1-methyl-1H-imidazole-4-sulfonamide]

- IC50 [5]: 1500 nM
- IC50 [7]: 2600 nM
Compound: Cn1cnc(S(=O)(=O)N(CC2CCN(c3ncccn3)CC2)[C@@H]2CC[C@@H](N(Cc3cncn3C)c3ccc(C#N)cc3)C2)c1 (racemic) [9e, (±)-[N-{N-(2-Pyrimidinyl)-piperidin-4-ylmethyl}-N-{trans-3-[(4-cyanophenyl)(3-methyl-3H-imidazol-4-ylmethyl)amino]cyclopentyl}]-1-methyl-1H-imidazole-4-sulfonamide]

- IC50 [5]: 2800 nM
- IC50 [7]: 2800 nM
Compound: Cc1ccccc1CN([C@@H]1CCC[C@@H]1N(Cc1cncn1C)c1ccc(C#N)cc1)S(=O)(=O)c1cn(C)cn1 (racemic) [6b, (±)-[N-(2-Methylbenzyl)-N-{cis-2-[(4-cyanophenyl)(3-methyl-3H-imidazol-4-ylmethyl)amino]cyclopentyl}]-1-methyl-1H-imidazole-4-sulfonamide]

- IC50 [5]: 2500 nM
- IC50 [7]: 2400 nM
Compound: Cn1cnc(S(=O)(=O)N(Cc2ccsc2)[C@H]2CC[C@@H](N(Cc3cncn3C)c3ccc(C#N)cc3)C2)c1 (racemic) [8c, (±)-[N-(Thiophen-3-ylmethyl)-N-{cis-3-[(4-cyanophenyl)(3-methyl-3H-imidazol-4-ylmethyl)amino]cyclopentyl}]-1-methyl-1H-imidazole-4-sulfonamide]

Compound: Cc1ccccc1CN(CCN(Cc1cncn1C)c1ccc(C#N)cc1)S(=O)(=O)c1cn(C)cn1 [1b]
- ED50 (nM) 3D7 [2]: 93 nM
- ED50 (nM) K1 [3]: 150 nM

Compound: Cn1cnc(S(=O)(=O)N(CCN(Cc2cncn2C)c2ccc(C#N)cc2)CC2CCN(C(=O)OC(C)(C)C)CC2)c1 [1d]
- ED50 (nM) 3D7 [2]: 88 nM
- metabolic stability [8]: limited
- ED50 (nM) K1 [3]: 54 nM
